Article PMC4059944 (Nature, 2014)
Values joined by “and” are separate entries in the source; they are usually repeats but may differ in a detail not shown here. Equal entries are not always repeated. Ends that are not written are not given here.

T1: fluorescein-labelled yeast Sld5 peptide (1-19) (S. cerevisiae)
T1 peptide: fluorescein-MDINIDDILAELDKETTAV

T2: Ctf4 N-terminal deletion (Ctf4CTD, aa 461-927) (S. cerevisiae, UniProt Q01454 461-927)
T2 sequence: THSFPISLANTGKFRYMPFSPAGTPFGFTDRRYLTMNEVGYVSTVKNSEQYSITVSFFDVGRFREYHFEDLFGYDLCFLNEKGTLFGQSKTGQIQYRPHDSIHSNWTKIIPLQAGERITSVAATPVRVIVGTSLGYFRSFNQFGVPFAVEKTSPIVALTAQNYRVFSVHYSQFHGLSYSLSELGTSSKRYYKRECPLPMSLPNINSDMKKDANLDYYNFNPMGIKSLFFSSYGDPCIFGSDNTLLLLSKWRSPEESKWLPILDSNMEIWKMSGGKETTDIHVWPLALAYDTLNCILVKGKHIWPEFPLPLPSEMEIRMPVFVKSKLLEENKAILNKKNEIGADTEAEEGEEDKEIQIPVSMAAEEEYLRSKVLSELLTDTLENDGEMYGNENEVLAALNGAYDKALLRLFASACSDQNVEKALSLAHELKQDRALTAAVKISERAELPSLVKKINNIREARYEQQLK

B1: Ctf4CTD (yeast Ctf4 amino acids 471 to 927) (domain or fragment)
chain: TGKFRYMPFSPAGTPFGFTDRRYLTMNEVGYVSTVKNSEQYSITVSFFDVGRFREYHFEDLFGYDLCFLNEKGTLFGQSKTGQIQYRPHDSIHSNWTKIIPLQAGERITSVAATPVRVIVGTSLGYFRSFNQFGVPFAVEKTSPIVALTAQNYRVFSVHYSQFHGLSYSLSELGTSSKRYYKRECPLPMSLPNINSDMKKDANLDYYNFNPMGIKSLFFSSYGDPCIFGSDNTLLLLSKWRSPEESKWLPILDSNMEIWKMSGGKETTDIHVWPLALAYDTLNCILVKGKHIWPEFPLPLPSEMEIRMPVFVKSKLLEENKAILNKKNEIGADTEAEEGEEDKEIQIPVSMAAEEEYLRSKVLSELLTDTLENDGEMYGNENEVLAALNGAYDKALLRLFASACSDQNVEKALSLAHELKQDRALTAAVKISERAELPSLVKKINNIREARYEQQLK
B2: GINSPsf1ΔC (Strep III-tagged, for electron microscopy) (complex)
chain 1: MGYYDIDDVLADGTEFPCKFQYDIPGLGYLENNPGRPITKNTKLSLPLWLARILAIVGGDEALVDEEPVPFVELLPPDMFSTKVMNAIKTDPVALDLHSINSHFFSLAIKWIMLFSEKELANVVSELLLQRAQELNHHASSLSIDLNADSTGKNSANTNIATSTFLLKLEEMEKEIYKKSHESYKDTKRWMFKK
chain 2: MYGDLGNKLVLEAKRTKQLYARSNQDVNLPMYHEDIIRNILKEVSNLRKNTEYLKEQQQLGMLDDKVAKCQYFVTLLCMERNKRCLLAYQRLRTDILDSMAWNNNGLDLMSSITFSQQDTNNLSHQEQEYLKEYCDLITDLKSGDLVDIDLSGSLVPPSDVFID
chain 3: MSLPAHLQQTFSPEEIQFIVENEPIKIFPRITTRQKIRGDDRGTGNHTRWQLITTDDKALNNMVAMRSTEVVLWIALLLKQQSKCSIVAPQWLTTKELDRKIQYEKTHPDRFSELPWNWLVLARILFNKAKDDFHDPIHELRGKIQDLREIRQIKVLKGLKYLNESHLQLDNLSLLEINELRPFITEIMDKLREIHTASLTAGTENDEEEFNI
chain 4: MDINIDDILAELDKETTAVDSTKITQGSSSTTHRDANTIVGSSLDLNDKTQIYVSPQQDFSDLMKSWKNERCSPELLPYPHQLMKRLLNRISMQSQLIENISMGFLDMQNASNANPPMPNESKLPLLCMETELERLKFVIRSYIRCRLSKIDKFSLYLRQLNEDENSLISLTDLLSKDEIKYHDTHSLIWLKLVNDSILKYMPEELQAINDTEGSVNMIDEPDWNKFVFIHVNGPPDGKWNEDPLLQENEFGKPCYTVTIPDLKEEVELTIGSIYVMRYEVIRDLLRDDKVALI

What was measured:
[1] = target: T1, fluorescein-labelled yeast Sld5 peptide …; assay: fluorescence polarisation
[2] = target: the molecule itself; assay: SEC-MALS
[3] = Native mass spectrometry, oligomeric state; type: physicochemical, yeast (S. cerevisiae); conditions: nano-electrospray, 500 mM ammonium acetate
[4] = Multi-angle laser scattering; type: physicochemical, yeast (S. cerevisiae); conditions: size exclusion chromatography - MALS
Method in brief: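 Recombinant His-tagged full-length yeast Ctf4, expressed in E. coli BL21(DE3)-CodonPlus (1 mM IPTG, 37°C, 2 h), purified by Ni-NTA, Mono Q ion exchange and Superdex 200 gel filtration. About 100 μg loaded onto an HPLC size-exclusion column equilibrated in 150 mM NaCl, 20 mM Tris pH 8.0, 1 mM DTT. Eluate read by 8-angle light scattering and refractive index detectors.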

[5] = target: T2, Ctf4 N-terminal deletion (Ctf4CTD, aa …); assay: negative-stain single-particle electron microscopy
[6] = test system: Ctf4CTD; assay: Analytical gel filtration of Ctf4CTD - GINS; type: binding, yeast (S. cerevisiae); conditions: Superdex S200, 20 mM HEPES pH 7.2, 140 mM KCl, full-length or N-terminally truncated Sld5

Row | Molecule | fold tighter association than the Pol1 motif [1] [fold] | stoichiometry N [2] | oligomeric state in solution (native mass spectrometry) [3] | oligomeric state in solution (MALS) [4] | stoichiometry N [5] | Ctf4 - GINS interaction [6]
1 | B1 | ~5 | 3 | stable trimer in solution | stable trimer in solution |  | 
2 | B2 |  |  |  |  | 1 copies of GINS per Ctf4CTD trimer and 2 copies of GINS per Ctf4CTD trimer and 3 copies of GINS per Ctf4CTD trimer | dependent upon the unstructured tail at the N-terminus of the Sld5 subunit of GINS
